What was measured:
[1] = target: Serotonin 1 receptors; 5-HT1B & 5-HT1D (Homo sapiens) (UniProt P28222+P28221); experiment: Selectivity for human 5-hydroxytryptamine 1D receptor over 5-hydroxytryptamine 1B receptor; format: protein assay
[2] = target: T1, 5-hydroxytryptamine receptor 1D (Homo sapiens, UniProt P28221); experiment: Displacement of [3H]5-HT from human 5-hydroxytryptamine 1D receptor expressed in CHO cells; format: cell-based
Procedure, shortened: (§1)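 Radioligand displacement binding on membranes of cloned human receptors. Each determination lies within 0.3 log units of the mean.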

[3] = target: T2, 5-hydroxytryptamine receptor 1A (Homo sapiens, UniProt P08908); experiment: Displacement of [3H]WAY-100635 from human 5-hydroxytryptamine 1A receptor expressed in CHO cells; format: cell-based; procedure, shortened: as §1
T2 sequence (P08908 whole entry): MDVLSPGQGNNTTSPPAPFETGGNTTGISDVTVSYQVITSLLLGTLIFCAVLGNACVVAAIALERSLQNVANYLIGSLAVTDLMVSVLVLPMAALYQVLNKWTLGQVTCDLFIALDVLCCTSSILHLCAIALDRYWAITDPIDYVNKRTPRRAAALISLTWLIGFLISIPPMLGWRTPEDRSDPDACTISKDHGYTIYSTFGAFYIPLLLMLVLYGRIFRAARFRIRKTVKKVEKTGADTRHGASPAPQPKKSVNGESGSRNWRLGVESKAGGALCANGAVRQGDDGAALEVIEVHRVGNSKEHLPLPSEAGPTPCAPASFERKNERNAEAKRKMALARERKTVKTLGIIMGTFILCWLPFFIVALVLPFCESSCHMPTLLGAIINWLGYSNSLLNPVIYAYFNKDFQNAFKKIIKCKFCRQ

[4] = target: Sodium-dependent serotonin transporter (Rattus norvegicus, UniProt P31652); experiment: Inhibition of [3H]5-HT binding to serotonin transporter in rat cortical synaptosomes; format: subcellular, Brain
Chain of Sodium-dependent serotonin transporter (P31652 whole entry): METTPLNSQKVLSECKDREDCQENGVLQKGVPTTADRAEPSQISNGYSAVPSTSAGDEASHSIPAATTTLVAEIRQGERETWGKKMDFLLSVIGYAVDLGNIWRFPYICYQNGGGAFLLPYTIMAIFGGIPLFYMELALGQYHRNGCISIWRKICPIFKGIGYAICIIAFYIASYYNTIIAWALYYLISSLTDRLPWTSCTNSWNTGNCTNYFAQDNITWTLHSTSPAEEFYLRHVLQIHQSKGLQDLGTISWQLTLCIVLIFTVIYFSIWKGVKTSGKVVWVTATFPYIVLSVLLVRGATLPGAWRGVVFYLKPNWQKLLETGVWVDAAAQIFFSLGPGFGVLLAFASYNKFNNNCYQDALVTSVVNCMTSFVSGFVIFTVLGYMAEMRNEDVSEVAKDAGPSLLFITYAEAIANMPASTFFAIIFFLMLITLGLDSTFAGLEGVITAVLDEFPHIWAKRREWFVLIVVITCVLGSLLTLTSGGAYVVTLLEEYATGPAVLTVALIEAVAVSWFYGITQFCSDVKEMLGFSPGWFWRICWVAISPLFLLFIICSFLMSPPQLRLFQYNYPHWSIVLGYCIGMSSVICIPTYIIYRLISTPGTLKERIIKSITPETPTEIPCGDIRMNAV
Procedure, shortened: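 Radioligand binding to serotonin transporter in rat cortical synaptosomes. Each determination lies within 0.3 log units of the mean.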

[5] = target: T3, 5-hydroxytryptamine receptor 1B (Homo sapiens, UniProt P28222); experiment: Displacement of [3H]5-HT from human 5-hydroxytryptamine 1B receptor expressed in CHO cells; format: cell-based; procedure, shortened: as §1
T3 sequence (P28222 whole entry): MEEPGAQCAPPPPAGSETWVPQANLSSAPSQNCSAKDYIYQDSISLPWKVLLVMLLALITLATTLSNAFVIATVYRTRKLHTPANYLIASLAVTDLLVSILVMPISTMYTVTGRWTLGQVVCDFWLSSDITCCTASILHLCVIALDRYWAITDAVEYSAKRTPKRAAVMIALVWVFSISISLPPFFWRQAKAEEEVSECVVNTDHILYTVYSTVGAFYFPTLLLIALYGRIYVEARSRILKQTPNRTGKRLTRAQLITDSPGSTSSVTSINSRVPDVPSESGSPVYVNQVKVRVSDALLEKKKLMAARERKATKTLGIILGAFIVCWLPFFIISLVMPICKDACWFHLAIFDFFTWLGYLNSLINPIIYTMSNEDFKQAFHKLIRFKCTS

[6] = target: T1, 5-hydroxytryptamine receptor 1D
[7] = target: T4, 5-hydroxytryptamine receptor 1A (Homo sapiens) (UniProt P08908)
T4 sequence (whole entry): T2 sequence (P08908 whole entry)

[8] = target: T3, 5-hydroxytryptamine receptor 1B
[9] = target: T3, 5-hydroxytryptamine receptor 1B; experiment: Intrinsic activity for human 5-hydroxytryptamine 1B receptor in [35S]GTP-gamma-S, assay; format: functional
Procedure, shortened: (§2)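 [35S]GTPγS binding in recombinant cells with high receptor density expressing the human receptor. Ten-point half-log serial dilution gives the concentration–response. Intrinsic activity is expressed relative to the maximal response of the endogenous agonist 5-HT.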

[10] = target: T1, 5-hydroxytryptamine receptor 1D; experiment: Intrinsic activity for human 5-hydroxytryptamine 1D receptor in [35S]GTP-gamma-S, assay; format: functional; procedure, shortened: as §2
[11] = target: T4, 5-hydroxytryptamine receptor 1A (Homo sapiens); experiment: Intrinsic activity for human 5-hydroxytryptamine 1A receptor in [35S]GTP-gamma-S, assay; format: functional; procedure, shortened: as §2
[12] = target: T4, 5-hydroxytryptamine receptor 1A (Homo sapiens); experiment: Intrinsic activity for human 5-hydroxytryptamine 1A receptor in [35S]GTP-gamma-S, assay; […]; format: functional; procedure, shortened: as §2
[13] = target: 5-hydroxytryptamine receptor 2B (Homo sapiens, UniProt P41595); experiment: Binding affinity for human 5-hydroxytryptamine 2B receptor
Chain of 5-hydroxytryptamine receptor 2B (P41595 whole entry): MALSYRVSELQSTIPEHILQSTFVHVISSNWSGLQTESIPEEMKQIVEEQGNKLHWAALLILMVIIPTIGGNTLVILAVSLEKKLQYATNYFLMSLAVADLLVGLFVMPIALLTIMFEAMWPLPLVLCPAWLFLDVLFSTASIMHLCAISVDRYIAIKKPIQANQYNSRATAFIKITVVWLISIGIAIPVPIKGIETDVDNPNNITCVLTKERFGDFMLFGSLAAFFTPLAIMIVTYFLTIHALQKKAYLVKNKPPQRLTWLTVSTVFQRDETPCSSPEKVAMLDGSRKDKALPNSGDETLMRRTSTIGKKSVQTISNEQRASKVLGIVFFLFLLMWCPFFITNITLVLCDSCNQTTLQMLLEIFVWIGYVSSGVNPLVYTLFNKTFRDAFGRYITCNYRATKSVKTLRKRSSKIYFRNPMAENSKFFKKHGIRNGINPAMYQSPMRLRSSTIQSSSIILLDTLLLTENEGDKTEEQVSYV

[14] = target: 5-hydroxytryptamine receptor 1E (Homo sapiens, UniProt P28566); experiment: Binding affinity for human 5-hydroxytryptamine 1E receptor
Chain of 5-hydroxytryptamine receptor 1E (P28566 whole entry): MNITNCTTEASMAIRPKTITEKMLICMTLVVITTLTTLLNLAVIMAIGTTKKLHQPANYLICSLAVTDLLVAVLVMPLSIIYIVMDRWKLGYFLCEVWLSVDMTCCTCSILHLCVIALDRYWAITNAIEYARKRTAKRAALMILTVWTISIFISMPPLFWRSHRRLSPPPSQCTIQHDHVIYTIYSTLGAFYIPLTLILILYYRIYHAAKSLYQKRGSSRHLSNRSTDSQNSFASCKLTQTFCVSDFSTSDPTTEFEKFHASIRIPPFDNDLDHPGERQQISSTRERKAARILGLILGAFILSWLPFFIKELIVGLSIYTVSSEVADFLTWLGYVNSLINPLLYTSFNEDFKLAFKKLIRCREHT

[15] = target: 5-hydroxytryptamine receptor 7 (Homo sapiens, UniProt P34969); experiment: Binding affinity for human 5-hydroxytryptamine 7 receptor
Chain of 5-hydroxytryptamine receptor 7 (P34969 whole entry): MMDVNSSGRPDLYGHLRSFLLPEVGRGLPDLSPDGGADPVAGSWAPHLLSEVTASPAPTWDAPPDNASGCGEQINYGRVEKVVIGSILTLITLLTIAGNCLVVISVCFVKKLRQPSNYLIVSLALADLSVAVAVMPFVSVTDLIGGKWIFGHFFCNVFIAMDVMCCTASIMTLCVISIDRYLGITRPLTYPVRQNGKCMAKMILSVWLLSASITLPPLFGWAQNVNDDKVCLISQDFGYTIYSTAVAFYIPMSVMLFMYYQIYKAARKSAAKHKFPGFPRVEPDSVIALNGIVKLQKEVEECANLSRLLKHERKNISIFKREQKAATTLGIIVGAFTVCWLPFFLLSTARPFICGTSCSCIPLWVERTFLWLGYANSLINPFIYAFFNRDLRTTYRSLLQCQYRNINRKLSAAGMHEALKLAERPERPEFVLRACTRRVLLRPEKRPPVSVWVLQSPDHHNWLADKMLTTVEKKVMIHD

D(3) dopamine receptor = D(3) dopamine receptor (Homo sapiens, UniProt P35462); experiment: Binding affinity for human dopamine receptor D3
Chain of D(3) dopamine receptor (P35462 whole entry): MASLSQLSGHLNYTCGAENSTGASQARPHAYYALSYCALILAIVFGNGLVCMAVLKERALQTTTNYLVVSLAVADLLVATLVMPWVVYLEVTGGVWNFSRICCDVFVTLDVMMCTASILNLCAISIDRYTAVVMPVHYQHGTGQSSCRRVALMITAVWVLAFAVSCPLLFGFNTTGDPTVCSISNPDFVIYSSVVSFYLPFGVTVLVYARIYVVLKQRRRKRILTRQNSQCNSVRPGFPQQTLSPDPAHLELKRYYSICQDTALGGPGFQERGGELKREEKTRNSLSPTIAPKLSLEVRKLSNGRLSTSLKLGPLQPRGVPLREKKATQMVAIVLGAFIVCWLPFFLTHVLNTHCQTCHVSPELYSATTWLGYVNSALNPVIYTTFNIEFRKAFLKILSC

[16] = target: 5-hydroxytryptamine receptor 4 (Homo sapiens, UniProt Q13639); experiment: Binding affinity for human 5-hydroxytryptamine 4 receptor
Chain of 5-hydroxytryptamine receptor 4 (Q13639 whole entry): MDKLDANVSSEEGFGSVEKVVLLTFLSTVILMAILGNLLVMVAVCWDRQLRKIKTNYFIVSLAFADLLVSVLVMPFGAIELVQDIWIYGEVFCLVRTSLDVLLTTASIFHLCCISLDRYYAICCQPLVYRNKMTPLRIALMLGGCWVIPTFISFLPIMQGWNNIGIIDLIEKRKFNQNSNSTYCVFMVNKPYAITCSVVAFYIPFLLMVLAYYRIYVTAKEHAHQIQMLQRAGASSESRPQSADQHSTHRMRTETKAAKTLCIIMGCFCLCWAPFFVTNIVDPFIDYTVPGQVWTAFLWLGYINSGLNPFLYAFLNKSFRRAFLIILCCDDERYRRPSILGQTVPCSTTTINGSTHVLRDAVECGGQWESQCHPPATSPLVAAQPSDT

D(2) dopamine receptor = D(2) dopamine receptor (Homo sapiens, UniProt P14416); experiment: Binding affinity for human dopamine receptor D2
[17] = target: T5, Alpha-1B adrenergic receptor (Homo sapiens, UniProt P35368); experiment: Binding affinity for human alpha-1B adrenergic receptor
T5 sequence (P35368 whole entry): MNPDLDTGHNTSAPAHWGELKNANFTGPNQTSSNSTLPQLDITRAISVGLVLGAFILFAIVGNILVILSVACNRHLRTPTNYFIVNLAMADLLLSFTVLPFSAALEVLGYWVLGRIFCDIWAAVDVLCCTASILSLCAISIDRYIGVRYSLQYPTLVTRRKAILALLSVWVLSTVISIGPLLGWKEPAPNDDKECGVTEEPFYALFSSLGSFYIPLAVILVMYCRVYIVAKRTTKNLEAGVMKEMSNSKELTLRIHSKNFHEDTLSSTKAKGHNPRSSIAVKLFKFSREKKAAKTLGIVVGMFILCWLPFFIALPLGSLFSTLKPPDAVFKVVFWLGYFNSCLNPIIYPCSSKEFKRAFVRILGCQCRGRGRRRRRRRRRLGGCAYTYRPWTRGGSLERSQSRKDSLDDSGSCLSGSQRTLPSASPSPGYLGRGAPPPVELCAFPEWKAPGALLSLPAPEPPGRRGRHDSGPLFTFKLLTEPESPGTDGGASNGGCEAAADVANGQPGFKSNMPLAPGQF

[18] = target: T1, 5-hydroxytryptamine receptor 1D; remark: listed apart in the source
[19] = target: T6, 5-hydroxytryptamine receptor 1F (Homo sapiens, UniProt P30939); experiment: Binding affinity for human 5-hydroxytryptamine 1F receptor
T6 sequence (P30939 whole entry): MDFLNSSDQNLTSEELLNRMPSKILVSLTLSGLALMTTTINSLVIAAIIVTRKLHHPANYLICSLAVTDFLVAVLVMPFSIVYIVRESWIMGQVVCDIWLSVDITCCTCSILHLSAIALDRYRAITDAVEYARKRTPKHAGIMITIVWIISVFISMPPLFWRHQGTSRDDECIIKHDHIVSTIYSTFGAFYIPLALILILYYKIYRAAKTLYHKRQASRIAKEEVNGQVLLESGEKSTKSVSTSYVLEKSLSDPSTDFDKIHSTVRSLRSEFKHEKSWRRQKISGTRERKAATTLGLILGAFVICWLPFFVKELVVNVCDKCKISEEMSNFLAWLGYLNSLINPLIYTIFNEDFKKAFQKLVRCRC

[20] = target: 5-hydroxytryptamine receptor 6 (Homo sapiens, UniProt P50406); experiment: Binding affinity for human 5-hydroxytryptamine 6 receptor
Chain of 5-hydroxytryptamine receptor 6 (P50406 whole entry): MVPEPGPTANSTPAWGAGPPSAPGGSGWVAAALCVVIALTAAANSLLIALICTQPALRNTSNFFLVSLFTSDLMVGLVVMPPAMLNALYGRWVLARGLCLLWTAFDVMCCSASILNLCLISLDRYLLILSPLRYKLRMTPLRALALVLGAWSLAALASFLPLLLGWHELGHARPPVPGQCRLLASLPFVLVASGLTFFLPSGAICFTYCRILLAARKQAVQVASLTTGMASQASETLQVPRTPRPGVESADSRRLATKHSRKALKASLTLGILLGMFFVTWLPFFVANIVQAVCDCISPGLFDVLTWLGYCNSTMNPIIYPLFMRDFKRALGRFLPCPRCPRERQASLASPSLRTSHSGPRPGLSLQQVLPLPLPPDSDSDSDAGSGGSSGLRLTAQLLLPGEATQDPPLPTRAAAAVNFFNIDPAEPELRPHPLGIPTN

[21] = target: Beta-2 adrenergic receptor (Homo sapiens, UniProt P07550); experiment: Binding affinity for human beta-2 adrenergic receptor
[22] = target: T7, 5-hydroxytryptamine receptor 2C (Homo sapiens, UniProt P28335); experiment: Binding affinity for human 5-hydroxytryptamine 2C receptor
T7 sequence (P28335 whole entry): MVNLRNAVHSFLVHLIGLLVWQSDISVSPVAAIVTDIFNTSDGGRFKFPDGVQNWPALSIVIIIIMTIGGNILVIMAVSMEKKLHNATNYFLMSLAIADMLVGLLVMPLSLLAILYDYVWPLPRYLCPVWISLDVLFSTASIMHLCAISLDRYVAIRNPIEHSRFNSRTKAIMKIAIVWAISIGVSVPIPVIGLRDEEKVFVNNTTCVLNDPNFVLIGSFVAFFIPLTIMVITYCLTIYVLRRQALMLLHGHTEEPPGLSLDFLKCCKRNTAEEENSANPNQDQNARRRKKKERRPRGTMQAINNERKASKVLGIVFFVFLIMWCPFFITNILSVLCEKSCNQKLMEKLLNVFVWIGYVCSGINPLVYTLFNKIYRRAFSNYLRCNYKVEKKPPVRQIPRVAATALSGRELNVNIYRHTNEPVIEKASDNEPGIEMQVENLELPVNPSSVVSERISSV
Procedure, shortened: (§3)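 Radioligand displacement binding on cloned human receptors. Each determination lies within 0.3 log units of the mean.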

D(4) dopamine receptor = target: T8, D(4) dopamine receptor (Homo sapiens, UniProt P21917); experiment: Binding affinity for human dopamine receptor D4
T8 sequence (P21917 whole entry): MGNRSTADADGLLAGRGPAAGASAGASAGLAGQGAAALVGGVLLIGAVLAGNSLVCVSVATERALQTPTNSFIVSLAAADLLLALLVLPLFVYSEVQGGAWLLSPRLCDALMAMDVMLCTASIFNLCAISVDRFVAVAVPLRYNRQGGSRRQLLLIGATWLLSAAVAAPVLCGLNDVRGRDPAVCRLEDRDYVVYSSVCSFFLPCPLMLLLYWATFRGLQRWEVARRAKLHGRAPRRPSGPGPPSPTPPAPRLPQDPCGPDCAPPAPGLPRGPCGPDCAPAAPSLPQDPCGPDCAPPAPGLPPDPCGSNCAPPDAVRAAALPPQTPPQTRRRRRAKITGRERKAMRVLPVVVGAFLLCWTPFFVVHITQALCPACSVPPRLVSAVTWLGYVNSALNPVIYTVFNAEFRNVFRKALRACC

[23] = target: 5-hydroxytryptamine receptor 2A (Homo sapiens, UniProt P28223); experiment: Binding affinity for human 5-hydroxytryptamine 2A receptor; procedure, shortened: as §3
Chain of 5-hydroxytryptamine receptor 2A (P28223 whole entry): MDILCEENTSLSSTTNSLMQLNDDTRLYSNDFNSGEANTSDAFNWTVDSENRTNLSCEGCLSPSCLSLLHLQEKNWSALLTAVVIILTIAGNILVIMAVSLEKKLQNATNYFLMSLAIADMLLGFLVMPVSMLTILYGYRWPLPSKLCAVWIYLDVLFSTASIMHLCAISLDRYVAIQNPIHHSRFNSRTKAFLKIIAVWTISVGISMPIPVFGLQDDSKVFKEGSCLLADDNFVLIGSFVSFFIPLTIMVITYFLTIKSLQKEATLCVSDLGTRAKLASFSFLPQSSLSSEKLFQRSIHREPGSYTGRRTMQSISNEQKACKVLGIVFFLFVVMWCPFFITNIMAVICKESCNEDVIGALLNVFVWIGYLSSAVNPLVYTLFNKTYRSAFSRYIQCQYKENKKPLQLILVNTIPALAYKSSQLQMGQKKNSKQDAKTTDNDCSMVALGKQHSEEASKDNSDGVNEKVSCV

[24] = target: 5-hydroxytryptamine receptor 5A (Homo sapiens, UniProt P47898); experiment: Binding affinity for human 5-hydroxytryptamine 5A receptor; procedure, shortened: as §3
Chain of 5-hydroxytryptamine receptor 5A (P47898 whole entry): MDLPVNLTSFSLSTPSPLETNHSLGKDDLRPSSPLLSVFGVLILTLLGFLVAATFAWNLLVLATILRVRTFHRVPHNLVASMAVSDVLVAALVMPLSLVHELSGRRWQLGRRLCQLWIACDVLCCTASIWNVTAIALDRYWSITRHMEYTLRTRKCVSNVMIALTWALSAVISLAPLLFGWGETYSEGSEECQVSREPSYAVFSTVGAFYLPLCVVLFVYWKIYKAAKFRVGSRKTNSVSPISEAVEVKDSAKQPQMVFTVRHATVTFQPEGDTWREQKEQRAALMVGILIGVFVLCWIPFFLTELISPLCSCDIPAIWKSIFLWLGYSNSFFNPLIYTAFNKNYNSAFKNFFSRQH

T1 sequence (P28221 whole entry): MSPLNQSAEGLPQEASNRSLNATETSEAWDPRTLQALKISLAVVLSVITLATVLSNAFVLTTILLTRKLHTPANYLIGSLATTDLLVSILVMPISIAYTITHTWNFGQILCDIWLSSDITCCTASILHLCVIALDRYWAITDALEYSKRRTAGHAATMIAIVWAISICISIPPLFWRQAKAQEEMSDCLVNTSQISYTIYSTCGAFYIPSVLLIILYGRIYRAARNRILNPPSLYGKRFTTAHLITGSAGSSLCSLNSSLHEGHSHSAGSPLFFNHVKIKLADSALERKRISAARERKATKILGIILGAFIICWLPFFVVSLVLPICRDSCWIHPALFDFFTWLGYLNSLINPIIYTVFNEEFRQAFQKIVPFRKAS

Row | Compound | Selectivity [1] | Ki [2] [nM] | Ki [3] [nM] | Ki [4] [nM] | Ki [5] [nM] | other results
1 | Cc1ccc2c(OCCN3CCN(Cc4ccc(O)c([N+](=O)[O-])c4)CC3)cccc2n1 | 40 | 10 | 794 | 1000 | 398 | –
2 | Cc1ccc2c(OCCN3CCN(Cc4cccc5ncccc45)CC3)cccc2n1 | 100 | 2.51 | 398 | – | 251 | –
3 | Cc1ccc2c(OCCN3CCN(Cc4ccc(O)c(N)c4)CC3)cccc2n1 | 158 | 1.58 | > 1260 | – | 251 | –
4 | NCCc1c[nH]c2ccc(O)cc12 | – | – | – | – | – | IA [6]: 1; IA [7]: 1; IA [8]: 1
5 | Cc1ccc2c(OCCN3CCN(Cc4ccc(F)c([N+](=O)[O-])c4)CC3)cccc2n1 | 32 | 7.94 | 501 | 316 | 251 | –
6 | COc1ccc(CN2CCN(CCOc3cccc4nc(C)ccc34)CC2)cc1[N+](=O)[O-] | 16 | 20 | 398 | – | 316 | –
7 | Cc1ccc2c(OCCN3CCN(Cc4ccc(Cl)c(Cl)c4)CC3)cccc2n1 | 1 | 2510 | > 10000 | 501 | 2000 | –
8 | Cc1ccc2c(OCCN3CCN(Cc4cc(Cl)ccc4Cl)CC3)cccc2n1 | 158 | 3.98 | 79.4 | 1260 | 631 | –
9 | COc1ccc(NC(=O)c2ccc(-c3ccc(-c4noc(C)n4)cc3C)cc2)cc1N1CCN(C)CC1 | – | – | – | – | – | IA [9]: 0.47; IA [10]: 0.86
10 | Cc1ccc2c(OCCN3CCN(Cc4c(Cl)cccc4Cl)CC3)cccc2n1 | – | > 10000 | > 10000 | 1260 | > 10000 | –
11 | Cc1ccc2c(OCCN3CCN(Cc4cccc5ncncc45)CC3)cccc2n1 | 126 | 2.51 | 398 | – | 316 | –
12 | Cc1ccc2c(OCCN3CCC(Cc4ccc5c(c4)NC(=O)CO5)CC3)cccc2n1 | – | 1.58 | – | – | – | –
13 | Cc1ccc2c(OCCN3CCN(Cc4ccc5[nH]ccc5c4)CC3)cccc2n1 | 50 | 3.16 | 1000 | – | 158 | –
14 | CN1CCN(c2cc3c(cc2Cl)CCN3C(=O)Nc2ccc(-c3ccncc3)c3ccccc23)CC1 | – | – | – | – | – | IA [11]: 0.44
15 | Cc1ccc2c(OCCN3CCN(Cc4ccc(C)c([N+](=O)[O-])c4)CC3)cccc2n1 | 40 | 2 | 39.8 | 50.1 | 79.4 | –
16 | Cc1ccc2c(OCCN3CCN(Cc4ccc(Cl)c([N+](=O)[O-])c4)CC3)cccc2n1 | 40 | 5.01 | 63.1 | 200 | 200 | –
17 | Cc1ccc2c(OCCN3CCN(Cc4ccc5c(c4)NC(=O)CO5)CC3)cccc2n1 | 10 | 10 | 63.1 | 25.1 | 100 | –
18 | Cc1ccc2c(OCCN3CCN(Cc4cccc5cc[nH]c45)CC3)cccc2n1 | 126 | 3.16 | 398 | 398 | 398 | IA [12]: 0; IA [9]: 0.1; IA [10]: 0.5
19 | Cc1ccc2c(OCCN3CCN(Cc4cccc5[nH]cnc45)CC3)cccc2n1 | 251 | 0.251 | 158 | 794 | 63.1 | IA [12]: 0; IA [9]: 0.3; IA [10]: 0.5
20 | Cc1ccc2c(OCCN3CCN(Cc4cccc5cccnc45)CC3)cccc2n1 | 251 | 0.794 | 316 | 316 | 200 | Ki [13]: 1260 nM; Ki [14]: > 10000 nM; Ki [15]: 501 nM; Ki (D(3) dopamine receptor): 1000 nM; Ki [16]: > 5010 nM; Ki (D(2) dopamine receptor): 3160 nM; Ki [17]: 1000 nM; IA [18]: 0; Ki [19]: 2000 nM; Ki [20]: > 10000 nM; Ki [21]: 2000 nM; Ki [22]: 3160 nM; Ki (D(4) dopamine receptor): > 10000 nM; Ki [23]: > 2510 nM; IA [12]: 0; IA [9]: 0.3; Ki [24]: 3160 nM

From ChEMBL document CHEMBL1139504, “Discovery of the first potent, selective 5-hydroxytryptamine1D receptor antagonist” (J Med Chem, 2005)
